The text below walks through data of ChEMBL document CHEMBL4715912, “Discovery of a novel series of indolinylpyrimidine-based GPR119 agonists: Elimination of ether-a-go-go-related gene liability using a hydrogen bond acceptor-focused approach” (Bioorg Med Chem, 2021).

The source made the active and inactive calls. No cut-off for these calls is given here.

A word on the bioavailability: it is the share of a dose that reaches the circulation, judged against a reference dose that is usually intravenous. High values mean good availability, low ones poor availability. Usually MRT stands for the average time that molecules of a dose stay in the body. A word on the EC50: it is the concentration giving half of the maximal effect.

Data set [1] can be described thus: Oral bioavailability in rat at 1 mg/kg by LC/MS/MS analysis. It is filed as ADME, organism-based. To be noted: in vivo. The method, boiled down:
(§1)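 Cassette dosing, given by mouth at 1 mg/kg in 0.5% methylcellulose aqueous solution, with intravenous arm at 0.1 mg/kg, to non-fasted animals. Blood collected after dosing, plasma deproteinized and centrifuged, compound measured by LC/MS/MS.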

Data set [2] deals with Rattus norvegicus. The data set can be described thus: Antidiabetic activity in N-STZ 1.5 rat assessed as increase in plasma insulin level at 1 to 3 mg/kg, po pre-treated for 60 mins followed by 1.5 g/kg glucose treatment and measured up to 120 mins by radioimmunoassay. To be noted: dose 1-3 mg/kg, time min <=180. It is filed as functional, organism-based. The method, boiled down:
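Male N-STZ1.5 rats, 25–30 weeks old, fasted overnight, dosed orally with compound or 0.5% methylcellulose vehicle; 60 min later oral glucose load 1.5 g/kg. Tail-vein blood taken pre-dose, at 0, 10, 30, 60 and 120 min; plasma glucose by autoanalyzer, insulin by radioimmunoassay. AUC computed; mean ± SD, n = 6; one-tailed Williams' test.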

The nature of data set [3]: MRT in rat at 1 mg/kg, po by LC/MS/MS analysis. It is filed as ADME, organism-based. To be noted: in vivo. The method, boiled down: as §1
In data set [4] the target is T1, Glucose-dependent insulinotropic receptor (Mus musculus, UniProt Q7TQP3).
T1 sequence (Q7TQP3 whole entry): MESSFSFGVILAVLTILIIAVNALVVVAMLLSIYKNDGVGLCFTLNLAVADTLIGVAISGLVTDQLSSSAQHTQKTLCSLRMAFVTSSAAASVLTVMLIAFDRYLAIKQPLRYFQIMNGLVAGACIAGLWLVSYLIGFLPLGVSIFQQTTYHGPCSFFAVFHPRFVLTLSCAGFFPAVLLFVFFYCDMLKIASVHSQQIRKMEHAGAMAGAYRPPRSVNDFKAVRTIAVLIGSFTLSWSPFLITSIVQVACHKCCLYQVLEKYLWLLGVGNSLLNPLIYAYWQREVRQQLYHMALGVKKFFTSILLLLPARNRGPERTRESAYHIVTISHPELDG
The data set can be described thus: Agonist activity at GPR119 in glucose-induced mouse L cells assessed as induction of GLP-1 secretion after 2 hrs by ELISA. In outline: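 GLUTag cells (murine L cell line) seeded at 1 × 10^4 cells/well on poly-L-lysine, switched to low-glucose DMEM overnight, washed with HBSS, then exposed to compounds in KRBH buffer with 0.2% fatty acid free BSA and 10 mmol/L glucose for 2 h at 37 °C. Active GLP-1 in supernatant by ELISA; EC50 from n = 2.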

Data set [5] addresses T2, Glucose-dependent insulinotropic receptor (Homo sapiens, UniProt Q8TDV5).
T2 sequence (Q8TDV5 whole entry): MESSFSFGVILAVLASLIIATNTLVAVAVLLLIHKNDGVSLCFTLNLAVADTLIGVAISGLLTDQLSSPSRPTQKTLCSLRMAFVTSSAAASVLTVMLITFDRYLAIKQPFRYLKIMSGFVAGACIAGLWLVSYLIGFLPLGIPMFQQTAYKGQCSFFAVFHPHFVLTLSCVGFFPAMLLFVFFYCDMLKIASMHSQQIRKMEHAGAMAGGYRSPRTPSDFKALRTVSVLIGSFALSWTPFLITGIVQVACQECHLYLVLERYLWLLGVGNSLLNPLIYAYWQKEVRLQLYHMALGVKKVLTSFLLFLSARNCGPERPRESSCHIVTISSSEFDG
The data set can be described thus: Agonist activity at human GPR119 expressed in CHO cells co-expressing cyclic AMP response element incubated for 2 hrs by steady-glo luciferase assay. It is filed as cell-based. In outline:
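CHO cells stably expressing human GPR119, seeded at 10,000 cells/well in MEM α with 500 µg/mL Geneticin overnight, then exposed to graded compound concentrations in MEM α/20 mmol/L HEPES/0.1% BSA for 2 h. cAMP-driven luciferase read with Steady-Glo. Response normalized between vehicle and a 10 µM reference agonist; EC50 as mean of n = 2.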

Data set [6] in a line: Volume of distribution at steady state in rat at 0.1 mg/kg, iv by LC/MS/MS analysis. The following applies: in vivo, read-out: Vdss. It is filed as ADME, organism-based. The method, boiled down: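 Cassette intravenous dosing at 0.1 mg/kg to non-fasted animals. Plasma taken from blood samples, deproteinized and centrifuged, and compound levels in supernatant quantified by LC/MS/MS.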

`CC(C)c1noc(N2CCC(Oc3cc(N4CCc5cc(N6CCC[C@H](O)C6=O)ccc54)ncn3)CC2)n1` displayed a bioavailability in data set [1] of 24%. Also, the outcome in data set [2] was Active. Moreover, the MRT in data set [3] came out at 3.8 h. The results for the EC50 in data set [4] and in data set [5] were 0.019 µM and 0.016 µM, respectively. Besides, the Vd in data set [6] was 0.332 L/kg.
